Assay outcomes deposited in PubChem BioAssay by several laboratories.
HTR5A inv ag: inverse agonist of human HTR5A in OPRM1-OPRD1 counter-screen. P47898. HTR5A cell line, luminescence, inverse agonism. inhibition, % at 9.3 µM. 340,000 compounds, 0.083% hits. AID 504634; in the data active means inhibition mostly above about 23%, no sharp cut-off; inactive means mostly below about 18%
Target sequence (P47898 whole entry, looked up): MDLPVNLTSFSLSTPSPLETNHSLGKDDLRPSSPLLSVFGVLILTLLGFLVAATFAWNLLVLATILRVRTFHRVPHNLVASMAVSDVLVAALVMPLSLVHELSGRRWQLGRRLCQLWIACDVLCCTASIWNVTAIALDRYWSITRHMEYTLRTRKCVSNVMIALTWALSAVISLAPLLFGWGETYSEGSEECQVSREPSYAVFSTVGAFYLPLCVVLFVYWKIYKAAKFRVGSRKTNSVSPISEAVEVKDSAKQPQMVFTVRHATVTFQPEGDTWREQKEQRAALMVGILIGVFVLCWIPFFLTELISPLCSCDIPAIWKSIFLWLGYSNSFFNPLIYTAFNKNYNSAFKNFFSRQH
Lipid droplet: hepatic lipid droplet formation modulation; AML12 mouse hepatocytes, oleate lipid droplets, BODIPY imaging; inhibition, % at 6.5 µM; 240,000 compounds, 0.4% hits; AID 1656;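 active means lipid droplet intensity inhibited by at least 50%, with more than 500 cells counted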
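Test system: AML12 hepatocytes (mouse); reagent: oleate loading, 100 µM; dosing: one dose, 6.5 µM compound; incubation: overnight exposure; signal: fluorescence imaging, 20x objective, two fields per well; read-out basis: % inhibition of corrected integrated BODIPY droplet signal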
OPRM1-OPRD1 ag: agonists of human mu-delta opioid receptor heterodimerization. P35372+P41143. cells, OPRM1-OPRD1 heterodimerization, luminescence. activation, % at 9.3 µM. 340,000 compounds, 0.3% hits. AID 504326; in the data active means activation above about 18%
OPRM1-OPRD1 inv: inverse agonist of human OPRM1-OPRD1 heterodimerization; P35372+P41143; cell-based MOR-DOR heterodimer luminescence, inverse agonism; inhibition, % at 9.3 µM; 340,000 compounds, 0.21% hits; in the data active means inhibition above about 22%, passing the limit was not always enough
HTR5A ag: counter-screen for OPRM1-OPRD1 agonists: human HTR5A agonism. 340,000 compounds, 0.61% hits. activation, % at 9.3 µM. HTR5A agonist assay, luminescence, cell-based; in the data active means activation mostly above about 9.5%, no sharp cut-off; inactive means mostly below about 7.6%
Each line names hits and unclear results; the compound was inactive in the other large screens. Sampled rows, rich in hits. Any-hit rate of the full collection: about 1.4%.

Cc1ccccc1N1CC(C(=O)Nc2ccncc2)CC1=O (stereo not given)	none (no result: Lipid droplet)
COc1ccc(CN2C(=O)C(C)Nc3ncnc(N4CCN(c5ccccn5)CC4)c32)cc1 (stereo not given)	HTR5A inv ag 63, OPRM1-OPRD1 inv 70 (no result: Lipid droplet)
O=S(=O)(/N=C(/Nc1cccnc1)c1ccccc1)c1ccc(F)cc1F	HTR5A ag 14 (no result: Lipid droplet)
CC(Oc1cccc([N+](=O)[O-])c1)C(=O)NCCC1=CCCCC1 (stereo not given)	none (no result: Lipid droplet)
Fc1ccc(-[n+]2nc(Nc3ccccc3)sc2-c2c3ccccc3cc3ccccc23)cc1	HTR5A ag 17
Cc1ccc(NC(=O)C(Nc2ccccc2)c2ccccc2)cc1 (stereo not given)	none
COC(=O)C1=C(C)N(Cc2ccccc2)C(=NCc2cccc(Cl)c2)N[C@H]1c1cccc(F)c1	OPRM1-OPRD1 ag 28 (no result: Lipid droplet)
COC(=O)c1c(NC(=O)CSc2ncn[nH]2)sc(C)c1C	HTR5A ag 13 (no result: Lipid droplet)
Cc1nn(CC(=O)N2CCCCCC2)c(=O)c2cc3occc3n12	none
O=C(Nc1cccc(S(=O)(=O)N2CCCCC2)c1)c1ccc(S(=O)(=O)C(F)F)cc1	HTR5A ag 12
CN(CC(=O)Nc1c(Cl)cccc1Cl)C(=O)c1ccc(-n2cncn2)c([N+](=O)[O-])c1	HTR5A ag 11 (no result: Lipid droplet)
COC(=O)C1=C(C)N(Cc2ccccc2)C(=NCc2ccccc2)N[C@H]1c1cccc(C(F)(F)F)c1	HTR5A ag 13 (no result: Lipid droplet)
CCCc1cc(N2CCN(c3ccccn3)CC2)n2nc(C)c(-c3ccccc3)c2n1	none (no result: Lipid droplet)
CCn1c(C)cs/c1=N\S(=O)(=O)c1ccccc1	none (no result: Lipid droplet)
CSc1ncccc1C(=O)OCC(=O)NC(C)C	none
Cc1ccc(-c2nc3ncccn3c2Nc2ccc3c(c2)OCCO3)cc1	HTR5A ag 10
O=C(Nc1ccccc1)N(CCCN1CCOCC1)Cc1cccs1	none (no result: Lipid droplet)
CN(C)c1cccc(NC(=O)CCc2ccccc2)c1	none
C[C@H](CO)N1C[C@H](C)[C@H](CN(C)S(C)(=O)=O)Oc2c(cccc2N(C)C)C1=O	none (no result: Lipid droplet)
CCN(CC)CCOC(=O)C1(c2ccccc2)CCOCC1	HTR5A ag 11 (no result: Lipid droplet)
Nc1cc2nsnc2cc1Br	OPRM1-OPRD1 ag 32, HTR5A ag 13 (no result: Lipid droplet)
CCOc1ccc(NS(=O)(=O)c2ccc(C(=O)N3CCCC3)cc2)cc1	none (no result: Lipid droplet)
CCCCn1nc(C(=O)N(CC(C)C)c2c(N)n(CCCC)c(=O)[nH]c2=O)c2ccccc2c1=O	none (no result: Lipid droplet)
COc1cc(/C=C2\SC(=S)N(Nc3ncc(C(F)(F)F)cc3Cl)C2=O)ccc1O	HTR5A inv ag 41
O=C(CCc1ccccc1)NC(c1cccs1)c1cc(Cl)c2cccnc2c1O (stereo not given)	HTR5A ag 13
Cc1cc(C)cc(NC(=O)C(Nc2ccccc2)c2ccccc2)c1 (stereo not given)	HTR5A ag 12
CC(C)(C)S(=O)N1Cc2cn(Cc3ccccc3)c(=O)cc2[C@@H]1CCO (stereo not given in full)	none (no result: Lipid droplet)
O=C1Nc2ccccc2C1=Nc1ccc(Cl)cc1	OPRM1-OPRD1 inv 64
CC(OC(=O)CCCC(=O)Nc1ccccc1)C(=O)c1ccccc1 (stereo not given)	none
Cn1c(CNC(=O)c2ccccc2F)nnc1SCC(=O)N1CCN(c2ccccc2)CC1	HTR5A ag 12
O=C(Nc1ccc2c(c1)CCC2)c1cnc(Cl)c(Cl)c1	HTR5A ag 11
O=C1N/C(=C\c2ccc(O)cc2)C(=O)c2ccccc21	HTR5A ag 12 (no result: Lipid droplet)
O=C(c1ccccc1Cl)N1N=C(c2cccs2)CC1c1cccc(O)c1 (stereo not given)	HTR5A ag 11
COc1ccc2[nH]cc(CCn3ccc(=O)c(C)c3C)c2c1	HTR5A ag 11
C#CCCOC(=O)N1C2=NC(C(=O)OC)=C(C(=O)OC)[C@@H]3N(Cc4ccccc4)c4ccccc4[C@]23C[C@H]1C(=O)OC	none (no result: Lipid droplet)
CCOC(=O)C1CCCN(CCC(=O)Nc2cc(C)cc(C)c2)C1 (stereo not given)	HTR5A ag 10
C#CCOCCOCCOCCNc1nc(N2CCN(C(=O)[C@H](CC(N)=O)n3cc([C@@H](N)C(C)C)nn3)CC2)nc(N2CCN(C(=O)[C@H](CC(N)=O)n3cc([C@@H](N)C(C)C)nn3)CC2)n1	none (no result: Lipid droplet)
CCc1ccccc1NS(=O)(=O)Cc1ccccc1	none
O=Cc1s/c(=N\S(=O)(=O)c2ccccc2)n(CCCCl)c1Cl	OPRM1-OPRD1 inv 34
COc1ccc(OC)c(NC(=O)c2ccccc2SC)c1	none
Cc1nn(-c2ccccc2)c(C)c1NC(=O)COC(=O)Cc1ccccc1F	HTR5A ag 12 (no result: Lipid droplet)
COC(=O)c1ccccc1OCCOCCOc1cccc2cccnc12	HTR5A ag 11
C/C(=N/NS(=O)(=O)c1cccc([N+](=O)[O-])c1)c1c[nH]c2ccccc12	none
Cn1c(SCC(=O)c2ccccc2)nnc1-c1cccnc1	none (no result: Lipid droplet)
COc1ccc(-c2cc(C(=O)O)no2)cc1	HTR5A ag 9.8
CCOC(=O)C(NC(C)=O)(OCc1ccccc1)C(F)(F)F (stereo not given)	none
COc1ccc(N2C(=O)CCC(C(=O)N3CCCCC3)C2c2ccc(F)cc2)cc1 (stereo not given)	none
Cc1cc2c(cc1C)N(C(=O)CSC1=NCCS1)C(C)(C)c1ssc(=S)c1-2	Lipid droplet 67
COC(=O)C1=C(C)N(Cc2ccccc2)C(=NCC(C)C)N[C@H]1c1cccc(C(F)(F)F)c1	none (no result: Lipid droplet)
O=C(Nc1ncn[nH]1)C(F)(F)C(F)F	none
Clc1ccc(CN2CCc3c([nH]c4ccccc34)C2)cc1Cl	HTR5A ag 14
O=[N+]([O-])c1ccccc1/C=C/C=N/n1c(-c2ccccc2)n[nH]c1=S	HTR5A ag 13
CC(=O)Nc1ccc(NC(=O)CCCN2C(=O)c3ccccc3C2=O)cc1	HTR5A ag 9.8
Cc1cc(C)c(NC(=O)CCCCCNC2CCCCC2)c(C)c1	none
O=C(c1cccc(N2C(=O)C3C4C=CC(C4)C3C2=O)c1)N1CCN(c2ccccc2Cl)CC1 (stereo not given)	none
CCOC(=O)c1c(NC(=O)C(NCCN(C)C)c2ccccc2)sc2c1CCCC2 (stereo not given)	none
Nc1nc(CCOc2ccc(F)cc2)cs1	none
O=C(NC(c1ccccc1)c1c(O)ccc2ccccc12)c1ccccc1Cl (stereo not given)	HTR5A ag 11 (no result: Lipid droplet)
O=C(COc1ccc(C(=O)NCCN2CCOCC2)cc1)Nc1cccc(C(F)(F)F)c1	none (no result: Lipid droplet)
Fc1ccc2[nH]c3c(N4CCc5ccccc5C4)ncnc3c2c1	none (no result: HTR5A inv ag, OPRM1-OPRD1 ag, OPRM1-OPRD1 inv, HTR5A ag)
O=C(NCc1ccc2c(c1)OCO2)c1cc(-c2ccccn2)nc2ccccc12	Lipid droplet 58
CN(C)c1ccc(/C=C2\SC(=S)N(Nc3ncc(C(F)(F)F)cc3Cl)C2=O)cc1	none (no result: Lipid droplet)
Cc1cc(NC(=O)CSc2nccn2C)n(-c2ccccc2)n1	HTR5A ag 14
O=C(Cn1ncc2c1-c1ccccc1OC2)Nc1cccc(Cl)c1	none (no result: Lipid droplet)
